The target of assay [1] is Aldo-keto reductase family 1 member B1 (Rattus norvegicus, UniProt P07943). In words: Inhibition of rat kidney aldose reductase activity assessed as NADPH oxidation. A digest of the protocol:
(§1)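 Assay in 0.067 M phosphate buffer, pH 6.2, with NADPH (2 × 10^-5 M final) and DL-glyceraldehyde substrate (5 × 10^-5 M final). The 340 nm absorbance decrease is followed for 5 min at 37 °C. Drug is added from a 10^-4 M stock in 50% DMF/50% methanol. Percent inhibition is measured at this single drug concentration, and IC50 from a concentration series. Triplicates; mean ± SD of three experiments.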

Assay [2] concerns INS1. In words: Insulinotropic activity in rat INS1 cells assessed as glucose-mediated insulin release at 1 ug/ml by radioimmunoassay relative to glucose. Format: functional. A digest of the protocol: (§2)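 Rat INS-1 cells are grown 4–6 days to half confluence in RPMI with 10% FCS and penicillin/streptomycin. Cells are washed, then incubated 90 min at 37 °C in KRBH (10 mM HEPES, 0.5% BSA) at 5.6 mM glucose, with or without compound. Secreted insulin is measured by radioimmunoassay with a rat insulin standard and corrected for solvent (ethanol, DMSO). Results are normalized to 5.6 mM glucose = 100%. Mean ± SEM, N = 4–8; ANOVA with Newman–Keuls.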

Assay [3] has as its target Aldo-keto reductase family 1 member B1 (Rattus norvegicus) (UniProt P07943). Kind of assay: Inhibition of rat kidney aldose reductase activity assessed as NADPH oxidation at 100 uM. The method, boiled down:
as §1

Assay [4] has as its system INS1. In words: Insulinotropic activity in rat INS1 cells assessed as glucose-mediated insulin release at 10 ug/ml by radioimmunoassay relative to glucose. Format: functional. A digest of the protocol:
as §2

Structures are written as SMILES. pIC50: −log10 of the molar value.

The pIC50 is the negative decadic logarithm of the IC50, by convention in mol/L. Usually inhibition stands for the drop in the measured response relative to a control, in per cent.

For the compound `O=C(O)CN1C(=O)S/C(=C\c2cccc(-c3cc(=O)c4ccccc4o3)c2)C1=O`, the negative logarithm of the IC50 (pIC50) in assay [1] was 6.38. For the same compound, the Activity in assay [2] amounted to 98.1%; in assay [4] it was 84.09%. The inhibition in assay [3] was 86.6%.
As to `O=C1NC(=O)/C(=C/c2cccc(-c3cc(=O)c4ccccc4o3)c2)S1`, the Activity stood at 79.76% in assay [2] and 18.95% in assay [4]. Also, in assay [3], the inhibition amounted to 22.1%.
For the compound `O=C1NC(=O)/C(=C/c2ccc(-c3cc(=O)c4ccccc4o3)cc2)S1`, the pIC50 in assay [1] was 6.36. Moreover, the figures for the Activity in assay [2] and in assay [4] were 55.7% and 23.79%, respectively. In addition, the inhibition in assay [3] turned out to be 88.7%.
Take `O=C(O)CN1C(=O)S/C(=C\c2ccc3oc(-c4ccccc4)cc(=O)c3c2)C1=O`: the pIC50 in assay [1] was 6.07. For the same compound, the values for the Activity in assay [2] and in assay [4] were 101.3% and 80.92%, respectively. Besides, in assay [3], the inhibition came out at 56.3%.
For the compound `COc1ccc(Cl)cc1C(=O)NCCc1ccc(S(=O)(=O)NC(=O)NC2CCCCC2)cc1` [GLYBURIDE], the Activity in assay [2] is listed as 179.6%.
With `CCOC(=O)CN1C(=O)S/C(=C\c2cccc(-c3cc(=O)c4ccccc4o3)c2)C1=O`, the Activity turned out to be 103.4% in assay [2] and 98.43% in assay [4]. The inhibition in assay [3] was 12.9%.
On the same counts, the results for `CCOC(=O)CN1C(=O)S/C(=C\c2ccc3oc(-c4ccccc4)cc(=O)c3c2)C1=O` are 93.28%, 98.52% and 14.4%.
Turning to `O=C1NC(=O)/C(=C/c2ccc3oc(-c4ccccc4)cc(=O)c3c2)S1`, the pIC50 in assay [1] is 6.17. The values for the Activity in assay [2] and in assay [4] were 82.55% and 158.9%, respectively. In addition, in assay [3], the inhibition turned out to be 64.9%.
As for `CCOC(=O)CN1C(=O)S/C(=C\c2ccc(-c3cc(=O)c4ccccc4o3)cc2)C1=O`, the Activity amounted to 106.2% in assay [2] and 128.6% in assay [4]. For the same compound, the inhibition in assay [3] amounted to 6.74%.
On the same counts, the results for `O=C(O)CN1C(=O)S/C(=C\c2ccc(-c3cc(=O)c4ccccc4o3)cc2)C1=O` are 102.4%, 91.88% and 44.6%.
